Calls of active or inactive are those of the source. No cut-off for these calls is given here.
Key:
Caspase-1 (Homo sapiens) = target: T1, Caspase-1 (Homo sapiens) (UniProt P29466); experiment: Inhibition of caspase-1 in human THP1 cells after 24 hrs by fluorometric assay; type: cell-based; conditions: THP-1
T1 sequence (whole entry): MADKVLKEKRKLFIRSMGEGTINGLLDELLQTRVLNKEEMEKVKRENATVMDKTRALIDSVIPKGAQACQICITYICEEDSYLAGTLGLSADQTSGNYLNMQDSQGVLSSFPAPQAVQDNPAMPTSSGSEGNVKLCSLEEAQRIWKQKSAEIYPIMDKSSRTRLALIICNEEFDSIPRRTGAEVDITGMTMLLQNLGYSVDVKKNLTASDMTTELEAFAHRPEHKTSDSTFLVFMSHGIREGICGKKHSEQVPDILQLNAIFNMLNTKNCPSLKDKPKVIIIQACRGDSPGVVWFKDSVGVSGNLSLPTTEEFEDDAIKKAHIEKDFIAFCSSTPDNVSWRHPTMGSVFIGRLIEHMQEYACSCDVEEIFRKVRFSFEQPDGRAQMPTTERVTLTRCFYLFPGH

THP-1 [1] = experiment: Inhibition of IL-1beta production in human THP1 cells at 250 uM by ELISA; type: functional, cell-based
Method in brief: (§1)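 THP-1 cells are kept in RPMI with 10% FBS, 0.05 mM 2-mercaptoethanol, sodium pyruvate and penicillin/streptomycin/amphotericin B. They are differentiated with PMA (1 µg/mL) 24 h beforehand, scraped, and resuspended at 1.0 × 10^6 cells/mL. Cells are co-exposed to compound, LPS (20 ng/mL) and TiO2 nanowires (100 µg/mL) for 24 h at 37 °C in CO2. Supernatant IL-1β is measured by ELISA read at 490 nm.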

HL-60(TB) = experiment: Cytotoxicity against human HL-60(TB) cells by MTS assay; type: functional
THP-1 [2] = experiment: Inhibition of IL-1beta production in human THP1 cells at 50 uM by dilution assay; type: functional, cell-based; method in brief: as §1
Leukemia cell = experiment: Cytotoxicity against human leukemia cells by MTS assay; type: functional, cell-based
SR = experiment: Cytotoxicity against human SR cells by MTS assay; type: functional
CCRF-CEM = experiment: Cytotoxicity against human CCRF-CEM cells by MTS assay; type: functional
THP-1 [3] = experiment: Inhibition of IL-1beta production in human THP1 cells at 5 uM by dilution assay; type: functional, cell-based; method in brief: as §1
RPMI-8226 = experiment: Cytotoxicity against human RPMI8226 cells by MTS assay; type: functional

Row | Structure (SMILES) | inhibition (THP-1 [1]) | IC100 (Caspase-1 (Homo sapiens)) [µM] | Activity (Leukemia cell) | also measured
1 | CCCc1cc(=O)c([C@@H]2OC(=O)c3cc(OC)cc(OC)c32)co1 | Active | – | – | inhibition (Caspase-1 (Homo sapiens)): inactive; Activity (HL-60(TB)): inactive
2 | C/C=C/C1=CC2=CC(=O)[C@](C)(O)[C@H](OC(=O)c3c(C)cc(O)cc3O)[C@H]2CO1 [BERKAZAPHILONE C] | Active | 25 | Active | inhibition (THP-1 [2]): Active; GI50 (SR): 380 nM
3 | C/C=C/c1cc(=O)c([C@@H]2OC(=O)c3cc(OC)cc(OC)c32)co1 | Active | – | – | –
4 | COc1cc(OC)c2c(c1)C(=O)O[C@H]2c1coc(C)cc1=O [PENISIMPLICISSIN] | Active | – | Active | GI50 (CCRF-CEM): 200 nM; GI50 (HL-60(TB)): 1480 nM
5 | C/C=C/C1=CC2=CC(=O)[C@](C)(OC(=O)c3c(C)cc(O)cc3O)[C@H](O)[C@H]2CO1 [BERKAZAPHILONE B] | Active | 25 | Active | inhibition (THP-1 [3]): Active; GI50 (RPMI-8226): 2140 nM

From ChEMBL document CHEMBL2021827, “Caspase-1 inhibitors from an extremophilic fungus that target specific leukemia cell lines” (2012)
